Test results from ChEMBL document CHEMBL1687913, “Structure-activity relationship, conformational and biological studies of temporin L analogues” (J Med Chem, 2011).
In brackets after ≈: the same amount, converted by molar mass. Where a SMILES comes first, the peptide text is derived from it.

What was measured:
[1] = test system: Acinetobacter baumannii; experiment: Antibacterial activity against Acinetobacter baumannii ATCC 19606 after 18 to 20 hrs by microbroth dilution method; assay type: functional
Summary of the method: (§1)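 CLSI microbroth dilution, adapted. Mid-log bacteria, 2 × 10^6 CFU/mL in Mueller-Hinton broth, mixed 1:1 with MH broth holding peptide in serial 2-fold dilutions in 20% ethanol (0.75-48 μM). Incubated 18-20 h at 37 °C; growth read as A600. MIC is the lowest concentration giving 100% growth inhibition.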

[2] = test system: Acinetobacter junii; experiment: Antibacterial activity against […] Acinetobacter junii RT-4 after 18 to 20 hrs by microbroth dilution method; assay type: functional; summary of the method: as §1
[3] = test system: Enterococcus faecalis; experiment: Antibacterial activity against Enterococcus faecalis ATCC 29212 after 18 to 20 hrs by microbroth dilution method; assay type: functional; summary of the method: as §1
[4] = test system: Escherichia coli; experiment: Antibacterial activity against Escherichia coli ATCC 25922 after 18 to 20 hrs by microbroth dilution method; assay type: functional; summary of the method: as §1
[5] = test system: Escherichia coli; experiment: Antibacterial activity against Escherichia coli D21 after 18 to 20 hrs by microbroth dilution method; assay type: functional; summary of the method: as §1
[6] = test system: Pseudomonas syringae; experiment: Antibacterial activity against Pseudomonas syringae pv tobaci after 18 to 20 hrs by microbroth dilution method; assay type: functional; summary of the method: as §1
[7] = test system: Pseudomonas aeruginosa; experiment: Antibacterial activity against Pseudomonas aeruginosa ATCC 15692 after 18 to 20 hrs by microbroth dilution method; assay type: functional; summary of the method: as §1
[8] = test system: Pseudomonas aeruginosa; experiment: Antibacterial activity against Pseudomonas aeruginosa ATCC 27853 after 18 to 20 hrs by microbroth dilution method; assay type: functional; summary of the method: as §1
[9] = test system: Yersinia pseudotuberculosis; experiment: Antibacterial activity against Yersinia pseudotuberculosis YPIII after 18 to 20 hrs by microbroth dilution method; assay type: functional
Summary of the method: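 Broth microdilution adapted from CLSI. Mid-log bacteria at 2 × 10^6 CFU/mL in Mueller-Hinton broth were mixed 1:1 with MH broth containing peptide in serial 2-fold dilutions (peptide in 20% ethanol), 0.75-48 μM. Plates were incubated 18-20 h at 37 °C and growth was read as A600. MIC is the concentration giving 100% growth inhibition.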

[10] = test system: Priestia megaterium; experiment: Antibacterial activity against Bacillus megaterium Bm11 after 18 to 20 hrs by microbroth dilution method; assay type: functional; summary of the method: as §1
[11] = test system: Staphylococcus aureus; experiment: Antibacterial activity against Staphylococcus aureus ATCC 25923 after 18 to 20 hrs by microbroth dilution method; assay type: functional; summary of the method: as §1
[12] = test system: Staphylococcus aureus; experiment: Antibacterial activity against Staphylococcus aureus Cowan I after 18 to 20 hrs by microbroth dilution method; assay type: functional; summary of the method: as §1
[13] = test system: Staphylococcus capitis; experiment: Antibacterial activity against Staphylococcus capitis after 18 to 20 hrs by microbroth dilution method; assay type: functional; summary of the method: as §1
[14] = test system: Staphylococcus epidermidis; experiment: Antibacterial activity against Staphylococcus epidermidis ATCC 12228 after 18 to 20 hrs by microbroth dilution method; assay type: functional; summary of the method: as §1
[15] = test system: Streptococcus pyogenes; experiment: Antibacterial activity against Streptococcus pyogenes ATCC 21547 after 18 to 20 hrs by microbroth dilution method; assay type: functional; summary of the method: as §1
[16] = test system: Candida albicans; experiment: Antifungal activity against Candida albicans ATCC 10231 after 18 to 20 hrs by microbroth dilution method; assay type: functional
Summary of the method: (§2)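 Yeasts tested by adapted CLSI microbroth dilution in Winge medium. Peptide given in serial 2-fold dilutions (0.75-48 μM, made in 20% ethanol). Incubation 18-20 h at 30 °C, read at A600. MIC taken as the concentration giving complete (100%) growth inhibition.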

[17] = test system: Schizosaccharomyces pombe; experiment: Antifungal activity against Schizosaccharomyces pombe after 18 to 20 hrs by microbroth dilution method; assay type: functional; summary of the method: as §2
[18] = test system: Saccharomyces cerevisiae; experiment: Antifungal activity against Saccharomyces cerevisiae after 18 to 20 hrs by microbroth dilution method; assay type: functional; summary of the method: as §2
[19] = Toxicity in human erythrocytes assessed as hemolysis at 24 uM after 40 mins; assay type: cell-based, Erythrocyte; details: read-out: Activity
Summary of the method: (§3)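 Human red blood cells suspended in 0.9% (w/v) NaCl and incubated 40 min at 37 °C with gentle mixing with serial 2-fold peptide dilutions (peptide predissolved in 20% ethanol). Spun 5 min at 900g; supernatant read at 415 nm. Cells lysed in distilled water set the 100% lysis reference.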

[20] = Toxicity in human erythrocytes assessed as hemolysis at 12 uM after 40 mins; assay type: cell-based, Erythrocyte; details: read-out: Activity; summary of the method: as §3
[21] = Toxicity in human erythrocytes assessed as hemolysis at 6 uM after 40 mins; assay type: cell-based, Erythrocyte; details: read-out: Activity; summary of the method: as §3
[22] = Toxicity in human erythrocytes assessed as hemolysis at 3 uM after 40 mins; assay type: cell-based, Erythrocyte; details: read-out: Activity; summary of the method: as §3
[23] = Toxicity in human erythrocytes assessed as hemolysis at 1.5 uM after 40 mins; assay type: cell-based, Erythrocyte; details: read-out: Activity; summary of the method: as §3

Structure (SMILES) | MIC [1] [µM] | MIC [2] [µM] | MIC [3] [µM] | MIC [4] [µM] | MIC [5] [µM] | MIC [6] [µM] | MIC [7] [µM] | MIC [9] [µM] | MIC [10] [µM] | MIC [11] [µM] | MIC [12] [µM] | MIC [13] [µM] | MIC [14] [µM] | MIC [15] [µM] | MIC [16] [µM] | MIC [17] [µM] | hemolysis at 40 min, 24 µM [19] [%] | hemolysis at 40 min, 12 µM [20] [%] | hemolysis at 40 min, 6 µM [21] [%] | hemolysis at 40 min, 3 µM [22] [%] | also measured
CC[C@H](C)[C@H](NC(=O)[C@H](CCCNC(=N)N)NC(=O)[C@@H]1CCCN1C(=O)[C@H](CC(C)C)NC(=O)[C@H](Cc1ccccc1)NC(=O)[C@H](CCCCN)NC(=O)[C@H](CO)NC(=O)[C@H](Cc1ccccc1)NC(=O)[C@H](Cc1c[nH]c2ccccc12)NC(=O)[C@@H]1CCCN1C(=O)[C@@H](NC(=O)[C@@H](N)Cc1ccccc1)C(C)C)C(=O)N[C@@H](CC(C)C)C(N)=O | 48 (≈ 79.2 µg/mL) | 12 (≈ 19.8 µg/mL) | 48 (≈ 79.2 µg/mL) | 48 (≈ 79.2 µg/mL) | 24 (≈ 39.6 µg/mL) | 24 (≈ 39.6 µg/mL) | > 48 | 24 (≈ 39.6 µg/mL) | 3 (≈ 4.95 µg/mL) | 24 (≈ 39.6 µg/mL) | 24 (≈ 39.6 µg/mL) | 12 (≈ 19.8 µg/mL) | 12 (≈ 19.8 µg/mL) | 12 (≈ 19.8 µg/mL) | 12 (≈ 19.8 µg/mL) | 12 (≈ 19.8 µg/mL) | 5 | 5 | 4.5 | 2 | MIC [8]: > 48 µM; MIC [18]: 12 µM (≈ 19.8 µg/mL); hemolysis at 40 min, 1.5 µM [23]: 2%
CC[C@@H](C)[C@@H](NC(=O)[C@@H](CCCNC(=N)N)NC(=O)CNC(=O)[C@@H](CC(C)C)NC(=O)[C@@H](Cc1ccccc1)NC(=O)[C@@H](CCCCN)NC(=O)[C@@H](CO)NC(=O)[C@@H](Cc1ccccc1)NC(=O)[C@@H](Cc1c[nH]c2ccccc12)NC(=O)[C@@H](CCC(N)=O)NC(=O)[C@H](NC(=O)[C@H](N)Cc1ccccc1)C(C)C)C(=O)N[C@H](CC(C)C)C(N)=O [listing 1 of 2 here] |  |  |  |  |  |  |  |  |  |  |  |  |  |  |  |  | 90 | 88 | 46 | 13 | hemolysis at 40 min, 1.5 µM [23]: 5%
CC[C@@H](C)[C@@H](NC(=O)[C@@H](CCCNC(=N)N)NC(=O)CNC(=O)[C@@H](CC(C)C)NC(=O)[C@@H](Cc1ccccc1)NC(=O)[C@@H](CCCCN)NC(=O)[C@@H](CO)NC(=O)[C@@H](Cc1ccccc1)NC(=O)[C@@H](Cc1c[nH]c2ccccc12)NC(=O)[C@@H](CCC(N)=O)NC(=O)[C@H](NC(=O)[C@H](N)Cc1ccccc1)C(C)C)C(=O)N[C@H](CC(C)C)C(N)=O [listing 2 of 2 here] | 6 (≈ 9.84 µg/mL) | 6 (≈ 9.84 µg/mL) | 3 (≈ 4.92 µg/mL) | 12 (≈ 19.7 µg/mL) | 12 (≈ 19.7 µg/mL) | 6 (≈ 9.84 µg/mL) | 48 (≈ 78.7 µg/mL) | 3 (≈ 4.92 µg/mL) | 1.5 (≈ 2.46 µg/mL) | 3 (≈ 4.92 µg/mL) | 3 (≈ 4.92 µg/mL) | 3 (≈ 4.92 µg/mL) | 3 (≈ 4.92 µg/mL) | 6 (≈ 9.84 µg/mL) | 6 (≈ 9.84 µg/mL) | 6 (≈ 9.84 µg/mL) |  |  |  |  | MIC [8]: > 48 µM; MIC [18]: 6 µM (≈ 9.84 µg/mL)
CC[C@@H](C)[C@@H](NC(=O)[C@H](N)CC(C)C)C(=O)N[C@H](CCCNC(=N)N)C(=O)NCC(=O)N[C@H](CC(C)C)C(=O)N[C@H](Cc1ccccc1)C(=O)N[C@H](CCCCN)C(=O)N[C@H](CO)C(=O)N[C@H](Cc1ccccc1)C(=O)N[C@H](Cc1c[nH]c2ccccc12)C(=O)N[C@H](CCC(N)=O)C(=O)N[C@@H](C(=O)N[C@H](Cc1ccccc1)C(N)=O)C(C)C [listing 1 of 2 here] |  |  |  |  |  |  |  |  |  |  |  |  |  |  |  |  | 81 | 49 | 15 | 6 | hemolysis at 40 min, 1.5 µM [23]: 1%
CC[C@@H](C)[C@@H](NC(=O)[C@H](N)CC(C)C)C(=O)N[C@H](CCCNC(=N)N)C(=O)NCC(=O)N[C@H](CC(C)C)C(=O)N[C@H](Cc1ccccc1)C(=O)N[C@H](CCCCN)C(=O)N[C@H](CO)C(=O)N[C@H](Cc1ccccc1)C(=O)N[C@H](Cc1c[nH]c2ccccc12)C(=O)N[C@H](CCC(N)=O)C(=O)N[C@@H](C(=O)N[C@H](Cc1ccccc1)C(N)=O)C(C)C [listing 2 of 2 here] | 6 (≈ 9.84 µg/mL) | 6 (≈ 9.84 µg/mL) | 12 (≈ 19.7 µg/mL) | 12 (≈ 19.7 µg/mL) | 12 (≈ 19.7 µg/mL) | 6 (≈ 9.84 µg/mL) | > 48 | 24 (≈ 39.4 µg/mL) | 1.5 (≈ 2.46 µg/mL) | 12 (≈ 19.7 µg/mL) | 3 (≈ 4.92 µg/mL) | 6 (≈ 9.84 µg/mL) | 6 (≈ 9.84 µg/mL) | 6 (≈ 9.84 µg/mL) | 12 (≈ 19.7 µg/mL) | 1.5 (≈ 2.46 µg/mL) |  |  |  |  | MIC [8]: > 48 µM; MIC [18]: > 48 µM
CC[C@H](C)[C@H](NC(=O)[C@H](CCCNC(=N)N)NC(=O)CNC(=O)[C@H](CC(C)C)NC(=O)[C@H](Cc1ccccc1)NC(=O)[C@H](CCCCN)NC(=O)[C@H](CO)NC(=O)[C@H](Cc1ccccc1)NC(=O)[C@H](Cc1c[nH]c2ccccc12)NC(=O)[C@@H]1CCCN1C(=O)[C@H](CC(C)C)NC(=O)[C@@H](N)Cc1ccccc1)C(=O)N[C@@H](CC(C)C)C(N)=O (H-FLPWFSKFLGRIL-NH2) | 12 (≈ 19.5 µg/mL) | 12 (≈ 19.5 µg/mL) | 12 (≈ 19.5 µg/mL) | 12 (≈ 19.5 µg/mL) | 24 (≈ 39 µg/mL) | 12 (≈ 19.5 µg/mL) | > 48 | 6 (≈ 9.74 µg/mL) | 3 (≈ 4.87 µg/mL) | 3 (≈ 4.87 µg/mL) | 3 (≈ 4.87 µg/mL) | 3 (≈ 4.87 µg/mL) | 3 (≈ 4.87 µg/mL) | 6 (≈ 9.74 µg/mL) | 12 (≈ 19.5 µg/mL) | 6 (≈ 9.74 µg/mL) | 93 | 64 | 19 | 9 | MIC [18]: 12 µM (≈ 19.5 µg/mL); hemolysis at 40 min, 1.5 µM [23]: 4%
CC[C@H](C)[C@H](NC(=O)[C@H](CCCNC(=N)N)NC(=O)[C@H](CC(C)C)NC(=O)[C@H](CC(C)C)NC(=O)[C@H](Cc1ccccc1)NC(=O)[C@H](CCCCN)NC(=O)[C@H](CO)NC(=O)[C@H](Cc1ccccc1)NC(=O)[C@H](Cc1c[nH]c2ccccc12)NC(=O)[C@H](CCC(N)=O)NC(=O)[C@@H](NC(=O)[C@@H](N)Cc1ccccc1)C(C)C)C(=O)N[C@@H](CC(C)C)C(N)=O (H-FVQWFSKFLLRIL-NH2) | 48 (≈ 81.4 µg/mL) | > 48 | 48 (≈ 81.4 µg/mL) | > 48 | 48 (≈ 81.4 µg/mL) | > 48 | > 48 | 6 (≈ 10.2 µg/mL) | 48 (≈ 81.4 µg/mL) | 48 (≈ 81.4 µg/mL) | 48 (≈ 81.4 µg/mL) | > 48 | 3 (≈ 5.09 µg/mL) | 6 (≈ 10.2 µg/mL) | > 48 | 6 (≈ 10.2 µg/mL) | 83 | 80 | 80 | 78 | MIC [8]: > 48 µM; hemolysis at 40 min, 1.5 µM [23]: 69%
